# Article PMC6420060 (ACS applied materials & interfaces, 2018)
# Tests used:
# Type in all cases: physicochemical
# [1] = Permeation into trapped giant unilamellar vesicles measured by FCS; settings: 20 nM; for permeation into individual GUVs: 20% POPS
# Summary of the method: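 POPC/POPS (4:1) GUVs, sucrose inside and glucose outside, ± 10 μM Ru complex for about 45 min. Held in BSA-coated microfluidic hydrodynamic traps with valves pressurised to 2 bar. 20 nM calcein in hosting buffer flushed in, valves reopened, static or under flow. After 30 min, FCS used a 488 nm laser at 60 μW. Curves fitted with a triplet term and corrected for buffer background. Permeation taken as N inside versus outside per vesicle.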
# [2] = GUV size after incorporation of Ru; settings: all samples pooled
# Summary of the method: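 GUVs (POPC:POPS 4:1) made by emulsion transfer: 1 M sucrose/140 mM KCl/10 mM HEPES pH 7.4 inside, 1 M glucose/140 mM NaCl/10 mM HEPES outside. Incubated with 10 μM (final) Ru complex, typically 45 min, ± 200 μM (final) potassium ferricyanide. Imaged under a 60× water-immersion objective. Diameter taken at the z-plane of largest size, averaged over x and y. All vesicles pooled into histograms.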
# [3] = ζ-Potential of GUVs after incubation with Ru; settings: GUVs containing 1 M sucrose measured in 1 M glucose, Zetasizer Nano ZSP
Compound,"permeation into individual GUVs ([1]; with Ru(C17)2^2+, sub-20 μm vesicle diameters)","permeation into individual GUVs under flow ([1]; without Ru(C17)2^2+, nominal flow rates of 2, 5, 8, and 11 μL/min, larger vesicles (above 20 μm))","permeation into individual GUVs ([1]; without Ru(C17)2^2+, vesicle diameter 20 μm)","permeation into individual GUVs ([1]; without Ru(C17)2^2+, vesicle diameter down to 10 μm)",vesicle diameter with Ru(C17)2^2+ and addition of potassium ferricyanide [2],vesicle diameter upon incorporation of Ru(C17)2^2+ ([2]; 23.0 ± 6.6 without Ru(C17)2^2+),"ζ-potential of GUVs after incubation with Ru(C17)2^2+ ([3]; start of the period, pure GUVs with 20% POPS −90.8 ± 3.3 mV)",ζ-potential of GUVs after incubation with Ru(C17)2^2+ ([3]; up to 9 h after incubation)
O=C(O)CN(CC(=O)O)Cc1cc2c(cc1O)Oc1cc(O)c(CN(CC(=O)O)CC(=O)O)cc1C21OC(=O)c2ccccc21 [calcein],below 30%,below 10%,below 10%,60%,,,,
dihepta-decylated tris(bipyridine)ruthenium(II) complex [Ru(C17)2^2+],,,,,15.8 ± 3.8 µm,17.9 ± 4.8 nm,−11.7 ± 4.8 mV,−18.5 ± 2.6 mV
